The term IC50 denotes the point on the concentration scale where inhibition reaches its midpoint. A higher IC50 goes with weaker potency.

The first data set addresses Human immunodeficiency virus 1 (Human immunodeficiency virus 1, UniProt Q72547). Briefly: Effective concentration (in vitro anti-HIV activity ) which produces a 50% survival of HIV-1-infected CEM cells relative to uninfected untreated controls; Inactive. The class given is functional, cell-based. Conditions: ccrf-cem; call rule not given here. Summed up: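 HIV-1-infected CEM (T4 lymphocyte) cells given small amounts of virus, allowing one complete replication cycle to cause cell killing. Read-out: protection from cytolysis (cell survival) relative to uninfected untreated controls. EC50 is the drug concentration giving 50% survival of infected cells. AZT-treated positive control run concurrently under identical conditions. Run through the NCI Developmental Therapeutics Program AIDS antiviral screen.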
On to `CC(C)O[C@H]1N(C2CC(N=[N+]=[N-])C(CO)O2)C(=O)NC(=O)[C@]1(C)Cl` (some centres undefined), for which the EC50 entry was “Not Active”.
For the molecule `CCO[C@H]1N(C2CC(N=[N+]=[N-])C(CO)O2)C(=O)NC(=O)[C@]1(C)Cl` (some centres undefined), the EC50 entry is “Not Active”.
For the molecule `CCO[C@@H]1N(C2CC(N=[N+]=[N-])C(CO)O2)C(=O)NC(=O)[C@@]1(C)Cl` (some centres undefined), the EC50 result is reported as “Not Active”.
As for `CCCCCCCCCCCCCCCCO[C@H]1N(C2CC(N=[N+]=[N-])C(CO)O2)C(=O)NC(=O)[C@]1(C)Cl` (some centres undefined), the EC50 entry was “Not Active”.
In the case of `CCCCCCCCCCCCCCCCO[C@H]1N(C2CC(N=[N+]=[N-])C(CO)O2)C(=O)NC(=O)[C@]1(C)Br` (some centres undefined), the EC50 result is “Not Active”.
On to `CCO[C@H]1N(C2CC(N=[N+]=[N-])C(CO)O2)C(=O)NC(=O)[C@@]1(C)Cl` (some centres undefined), for which the EC50 result is recorded as “Not Active”.
Still for that read-out and setting: the value for `CCCCCCCCO[C@H]1N(C2CC(N=[N+]=[N-])C(CO)O2)C(=O)NC(=O)[C@]1(C)Cl` (some centres undefined) was “Not Active”.

The test system of the next data set is CCRF-CEM. Briefly: Inhibitory concentration (cytotoxic activity) which results in a 50% survival of […]; ND=Not determined. Conditions: Homo sapiens. The class given is functional, cell-based. Summed up:
(§1)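 Cytotoxicity run in the NCI AIDS screening program on CEM T4 lymphocytes alongside the anti-HIV test. IC50 = drug concentration giving 50% survival of uninfected untreated control cells. AZT control tested concurrently.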
In turn, `CCO[C@H]1N(C2CC(N=[N+]=[N-])C(CO)O2)C(=O)NC(=O)[C@]1(C)Cl` (some centres undefined) showed an IC50 above 200 µM.
On to `CCCCCCCCO[C@H]1N(C2CC(N=[N+]=[N-])C(CO)O2)C(=O)NC(=O)[C@]1(C)Cl` (some centres undefined), for which inhibition was half-maximal at 37.5 µM (IC50).

Tested on in a further data set: not listed separately
Briefly: Therapeutic index of IC50 to EC50. Conditions: read-out: TI. Summed up:
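TI = IC50/EC50, both from the NCI CEM cell screen. IC50 is the drug concentration giving 50% survival of uninfected untreated controls. EC50 is the concentration giving 50% survival of HIV-1-infected cells relative to uninfected untreated controls.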
In the case of `CC1(Cl)C(=O)NC(=O)N([C@H]2C[C@H](N=[N+]=[N-])[C@@H](CO)O2)C1N=[N+]=[N-]` (some centres undefined), the selectivity ratio came out at 235.
Take `CCCCCCCCO[C@H]1N(C2CC(N=[N+]=[N-])C(CO)O2)C(=O)NC(=O)[C@]1(C)Br` (some centres undefined): the selectivity ratio was 14.
On to `CC(C)O[C@H]1N(C2CC(N=[N+]=[N-])C(CO)O2)C(=O)NC(=O)[C@]1(C)Br` (some centres undefined), for which the selectivity ratio was 35.
For the molecule `CO[C@H]1N([C@H]2C[C@H](N=[N+]=[N-])[C@@H](CO)O2)C(=O)NC(=O)C1(C)Cl` (some centres undefined), the selectivity ratio was 155.
For the molecule `CC1(Br)C(=O)NC(=O)N([C@H]2C[C@H](N=[N+]=[N-])[C@@H](CO)O2)C1N=[N+]=[N-]` (some centres undefined), the selectivity ratio is below 1.

A further data set deals with CCRF-CEM. Briefly: Inhibitory concentration (cytotoxic activity) which results in a 50% survival of […]. The class given is functional, cell-based. To be noted: Homo sapiens. The essentials: as §1
For the molecule `CC1(Cl)C(=O)NC(=O)N([C@H]2C[C@H](N=[N+]=[N-])[C@@H](CO)O2)C1N=[N+]=[N-]` (some centres undefined), the IC50 came to 350 µM.
For the molecule `CC(C)O[C@H]1N(C2CC(N=[N+]=[N-])C(CO)O2)C(=O)NC(=O)[C@]1(C)Cl` (some centres undefined), the IC50 was above 200 µM.
Turning to `CCCCCCCCO[C@H]1N(C2CC(N=[N+]=[N-])C(CO)O2)C(=O)NC(=O)[C@]1(C)Br` (some centres undefined), the IC50 worked out at 12.4 µM.
Same read-out and setting: the value for `CCO[C@@H]1N(C2CC(N=[N+]=[N-])C(CO)O2)C(=O)NC(=O)[C@@]1(C)Cl` (some centres undefined) was above 200 µM; that for `CC(C)O[C@H]1N(C2CC(N=[N+]=[N-])C(CO)O2)C(=O)NC(=O)[C@]1(C)Br` (some centres undefined) was above 200 µM; that for `CCCCCCCCCCCCCCCCO[C@H]1N(C2CC(N=[N+]=[N-])C(CO)O2)C(=O)NC(=O)[C@]1(C)Cl` (some centres undefined) was 31 µM.
For the molecule `CO[C@H]1N([C@H]2C[C@H](N=[N+]=[N-])[C@@H](CO)O2)C(=O)NC(=O)C1(C)Cl` (some centres undefined), the IC50 is above 890 µM.
On the same count and under the same terms, the value for `CCCCCCCCCCCCCCCCO[C@H]1N(C2CC(N=[N+]=[N-])C(CO)O2)C(=O)NC(=O)[C@]1(C)Br` (some centres undefined) was 11 µM.
On to `CCO[C@H]1N(C2CC(N=[N+]=[N-])C(CO)O2)C(=O)NC(=O)[C@@]1(C)Cl` (some centres undefined), for which the 50% inhibitory concentration (IC50) is above 200 µM.
On to `CC1(Br)C(=O)NC(=O)N([C@H]2C[C@H](N=[N+]=[N-])[C@@H](CO)O2)C1N=[N+]=[N-]` (some centres undefined), for which it took 176 µM to reach half-maximal inhibition (IC50).

The values are drawn from ChEMBL document CHEMBL1127432, “Synthesis, in vitro biological stability, and anti-HIV activity of 5-halo-6-alkoxy(or azido)-5,6-dihydro-3'-azido-3'-deoxythymidine diastereomers as potential prodrugs to 3'-azido-3'-deoxythymidine (AZT)” (J Med Chem, 1994).
